Source: ChEMBL document CHEMBL4043093, “2-Oxo-3, 4-dihydropyrimido[4, 5-d]pyrimidinyl derivatives as new irreversible pan fibroblast growth factor receptor (FGFR) inhibitors” (Eur J Med Chem, 2017)

Legend:
[1] = biological target: Activin receptor type-1-like (Homo sapiens) (UniProt P37023); test: Inhibition of wild-type human ACVRL1 (L164 to Q503 residues) expressed in Escherichia coli BL21 assessed as residual activity at 1000 nM after 30 mins by Kinomescan method relative to control
Outline: (§1)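 Single-point screen at a fixed 1 µM, run within a 456-kinase DiscoveRx KINOMEscan panel. Each kinase's read-out is Percent Control, i.e. signal relative to a control without compound. Hits were scored by a Percent Control < 35 cut-off, and an S(35) selectivity score was calculated across the non-mutant kinases.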

[2] = biological target: Cyclin-dependent kinase 11A (Homo sapiens) (UniProt Q9UQ88); test: Inhibition of wild-type human partial length CDC2L2 (D391 to K730 residues) expressed in Escherichia coli BL21 assessed as residual activity at 1000 nM after 30 mins by Kinomescan method relative to control
[3] = biological target: Cyclin-dependent kinase 2 (Homo sapiens) (UniProt P24941); test: Inhibition of wild-type human full length CDK2 (M1 to L298 residues) expressed in Escherichia coli BL21 assessed as residual activity at 1000 nM after 30 mins by Kinomescan method relative to control; outline: as §1
[4] = biological target: Casein kinase I isoform alpha-like (Homo sapiens) (UniProt Q8N752); test: Inhibition of wild-type human full length CSNK1A1L (M1 to N337 residues) expressed in Escherichia coli BL21 assessed as residual activity at 1000 nM after 30 mins by Kinomescan method relative to control; outline: as §1
[5] = biological target: Serine/threonine-protein kinase DCLK3 (Homo sapiens) (UniProt Q9C098); test: Inhibition of wild-type human partial length DCAMKL3 (E140 to V628 residues) expressed in Escherichia coli BL21 assessed as residual activity at 1000 nM after 30 mins by Kinomescan method relative to control
[6] = biological target: Dual specificity tyrosine-phosphorylation-regulated kinase 1A (Homo sapiens) (UniProt Q13627); test: Inhibition of wild-type human partial length DYRK1A (H129 to S509 residues) expressed in HEK293 cells assessed as residual activity at 1000 nM after 30 mins by Kinomescan method relative to control; format: cell-based
[7] = biological target: Epidermal growth factor receptor (Homo sapiens) (UniProt P00533); test: Inhibition of wild-type human partial length EGFR (R669 to V1011 residues) expressed in Escherichia coli BL21 assessed as residual activity at 1000 nM after 30 mins by Kinomescan method relative to control
[8] = biological target: Receptor tyrosine-protein kinase erbB-2 (Homo sapiens) (UniProt P04626); test: Inhibition of wild-type human partial length ERBB2 (K646 to V1225 residues) expressed in HEK293 cells assessed as residual activity at 1000 nM after 30 mins by Kinomescan method relative to control; format: cell-based
[9] = biological target: Homeodomain-interacting protein kinase 4 (Homo sapiens) (UniProt Q8NE63); test: Inhibition of wild-type human partial length HIPK4 (M1 to V384 residues) expressed in Escherichia coli BL21 assessed as residual activity at 1000 nM after 30 mins by Kinomescan method relative to control
[10] = biological target: Mitogen-activated protein kinase kinase kinase 13 (Homo sapiens) (UniProt O43283); test: Inhibition of wild-type human full length LZK (M1 to W966 residues) expressed in HEK293 cells assessed as residual activity at 1000 nM after 30 mins by Kinomescan method relative to control; format: cell-based
Outline: (§2)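 Single-concentration screen at 1 µM across a 456-kinase KINOMEscan panel. The read-out is Percent Control for each kinase.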

[11] = biological target: Mitogen-activated protein kinase kinase kinase kinase 5 (Homo sapiens) (UniProt Q9Y4K4); test: Inhibition of wild-type human partial length MAP4K5 (M1 to P297 residues) expressed in Escherichia coli BL21 assessed as residual activity at 1000 nM after 30 mins by Kinomescan method relative to control
[12] = biological target: Microtubule-associated serine/threonine-protein kinase 1 (Homo sapiens) (UniProt Q9Y2H9); test: Inhibition of wild-type human partial length MAST1 (S346 to V730 residues) expressed in HEK293 cells assessed as residual activity at 1000 nM after 30 mins by Kinomescan method relative to control; format: cell-based
[13] = tested on: Hepatocyte growth factor receptor (Homo sapiens), P08581 [Y1235D]; test: Inhibition of human partial length MET Y1235D mutant (D1010 to S1367 residues) expressed in Escherichia coli BL21 assessed as residual activity at 1000 nM after 30 mins by Kinomescan method relative to control
Outline: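 KINOMEscan binding panel of 456 kinases, with the test compound at a single concentration of 1 µM. Read-out is Percent Control.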

[14] = biological target: Serine/threonine-protein kinase 4 (Homo sapiens) (UniProt Q13043); test: Inhibition of wild-type human full length MST1 (M1 to F487 residues) expressed in Escherichia coli BL21 assessed as residual activity at 1000 nM after 30 mins by Kinomescan method relative to control; outline: as §2
[15] = biological target: Serine/threonine-protein kinase 38-like (Homo sapiens) (UniProt Q9Y2H1); test: Inhibition of wild-type human partial length NDR2 (N34 to E447 residues) expressed in Escherichia coli BL21 assessed as residual activity at 1000 nM after 30 mins by Kinomescan method relative to control
[16] = biological target: Serine/threonine-protein kinase SIK3 (Homo sapiens) (UniProt Q9Y2K2); test: Inhibition of wild-type human partial length QSK (A90 to L395 residues) expressed in HEK293 cells assessed as residual activity at 1000 nM after 30 mins by Kinomescan method relative to control; format: cell-based
[17] = biological target: Serine/threonine-protein kinase RIO1 (Homo sapiens) (UniProt Q9BRS2); test: Inhibition of wild-type human full length RIOK1 (M1 to K568 residues) expressed in Escherichia coli BL21 assessed as residual activity at 1000 nM after 30 mins by Kinomescan method relative to control
[18] = biological target: Serine/threonine-protein kinase TBK1 (Homo sapiens) (UniProt Q9UHD2); test: Inhibition of wild-type human full length TBK1 (M1 to L729 residues) expressed in HEK293 cells assessed as residual activity at 1000 nM after 30 mins by Kinomescan method relative to control; format: cell-based
[19] = biological target: Dual specificity testis-specific protein kinase 1 (Homo sapiens) (UniProt Q15569); test: Inhibition of wild-type human full length TESK1 (R37 to S626 residues) expressed in Escherichia coli BL21 assessed as residual activity at 1000 nM after 30 mins by Kinomescan method relative to control
[20] = biological target: Serine/threonine-protein kinase 32B (Homo sapiens) (UniProt Q9NY57); test: Inhibition of wild-type human full length YANK2 (M1 to S414 residues) expressed in Escherichia coli BL21 assessed as residual activity at 1000 nM after 30 mins by Kinomescan method relative to control
[21] = biological target: Mitogen-activated protein kinase kinase kinase 20 (Homo sapiens) (UniProt Q9NYL2); test: Inhibition of wild-type human partial length ZAK (M1 to L331 residues) expressed in Escherichia coli BL21 assessed as residual activity at 1000 nM after 30 mins by Kinomescan method relative to control

Chain of Microtubule-associated serine/threonine-protein kinase 1 (Homo sapiens) (Q9Y2H9 whole entry, looked up, the tested form may be a part): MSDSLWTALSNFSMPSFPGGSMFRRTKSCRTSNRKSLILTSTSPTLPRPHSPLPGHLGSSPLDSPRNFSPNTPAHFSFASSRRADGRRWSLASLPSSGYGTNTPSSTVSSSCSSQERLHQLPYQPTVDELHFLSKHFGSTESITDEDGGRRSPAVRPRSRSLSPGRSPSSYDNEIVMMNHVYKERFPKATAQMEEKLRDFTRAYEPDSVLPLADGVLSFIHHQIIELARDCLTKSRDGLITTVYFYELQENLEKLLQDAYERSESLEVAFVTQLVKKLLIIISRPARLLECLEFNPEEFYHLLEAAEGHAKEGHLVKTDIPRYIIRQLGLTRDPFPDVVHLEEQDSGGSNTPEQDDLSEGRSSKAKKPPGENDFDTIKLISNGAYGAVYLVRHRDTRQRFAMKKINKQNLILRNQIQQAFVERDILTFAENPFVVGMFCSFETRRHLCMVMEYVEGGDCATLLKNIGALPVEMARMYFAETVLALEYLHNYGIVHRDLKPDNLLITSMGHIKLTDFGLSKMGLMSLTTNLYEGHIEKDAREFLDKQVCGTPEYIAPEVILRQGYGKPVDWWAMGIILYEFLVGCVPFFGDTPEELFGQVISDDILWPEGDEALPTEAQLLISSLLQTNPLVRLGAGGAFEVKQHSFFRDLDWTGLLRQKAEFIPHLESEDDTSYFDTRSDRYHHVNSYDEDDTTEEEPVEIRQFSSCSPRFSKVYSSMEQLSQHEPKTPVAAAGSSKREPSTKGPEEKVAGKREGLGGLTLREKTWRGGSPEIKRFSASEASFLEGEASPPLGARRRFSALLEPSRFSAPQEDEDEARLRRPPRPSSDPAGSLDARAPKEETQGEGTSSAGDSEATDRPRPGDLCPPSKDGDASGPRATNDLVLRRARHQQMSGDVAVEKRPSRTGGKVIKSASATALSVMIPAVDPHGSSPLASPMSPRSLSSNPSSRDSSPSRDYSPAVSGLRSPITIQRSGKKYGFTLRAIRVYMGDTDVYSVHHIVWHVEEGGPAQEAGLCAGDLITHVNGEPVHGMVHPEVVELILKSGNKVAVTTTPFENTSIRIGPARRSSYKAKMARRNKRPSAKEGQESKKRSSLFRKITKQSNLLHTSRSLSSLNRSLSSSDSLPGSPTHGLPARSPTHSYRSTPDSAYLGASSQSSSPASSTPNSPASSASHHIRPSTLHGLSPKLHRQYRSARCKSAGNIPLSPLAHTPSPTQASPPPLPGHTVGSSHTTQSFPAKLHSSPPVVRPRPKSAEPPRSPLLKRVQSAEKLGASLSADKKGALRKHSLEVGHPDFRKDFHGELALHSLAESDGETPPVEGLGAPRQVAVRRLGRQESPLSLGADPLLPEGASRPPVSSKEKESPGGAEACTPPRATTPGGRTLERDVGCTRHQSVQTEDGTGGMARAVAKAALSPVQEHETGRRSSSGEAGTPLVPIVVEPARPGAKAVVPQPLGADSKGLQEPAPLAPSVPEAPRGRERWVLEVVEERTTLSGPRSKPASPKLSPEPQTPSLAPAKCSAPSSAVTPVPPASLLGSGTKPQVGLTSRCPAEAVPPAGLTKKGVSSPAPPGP
Chain of Serine/threonine-protein kinase 38-like (Homo sapiens) (Q9Y2H1 2-464 limits assumed): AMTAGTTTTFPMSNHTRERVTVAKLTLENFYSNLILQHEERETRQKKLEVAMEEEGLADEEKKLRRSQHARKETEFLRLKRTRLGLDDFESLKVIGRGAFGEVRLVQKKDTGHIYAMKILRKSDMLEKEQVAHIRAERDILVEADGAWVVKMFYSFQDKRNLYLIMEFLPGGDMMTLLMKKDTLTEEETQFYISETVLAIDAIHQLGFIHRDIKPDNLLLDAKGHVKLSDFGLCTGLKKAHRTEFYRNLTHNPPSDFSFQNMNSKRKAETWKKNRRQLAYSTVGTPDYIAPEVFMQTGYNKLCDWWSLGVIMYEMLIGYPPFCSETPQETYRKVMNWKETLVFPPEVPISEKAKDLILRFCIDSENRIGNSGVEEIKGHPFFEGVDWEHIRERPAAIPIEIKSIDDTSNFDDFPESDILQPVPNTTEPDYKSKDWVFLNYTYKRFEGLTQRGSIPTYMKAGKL
Chain of Serine/threonine-protein kinase SIK3 (Homo sapiens) (Q9Y2K2 whole entry, looked up, the tested form may be a part): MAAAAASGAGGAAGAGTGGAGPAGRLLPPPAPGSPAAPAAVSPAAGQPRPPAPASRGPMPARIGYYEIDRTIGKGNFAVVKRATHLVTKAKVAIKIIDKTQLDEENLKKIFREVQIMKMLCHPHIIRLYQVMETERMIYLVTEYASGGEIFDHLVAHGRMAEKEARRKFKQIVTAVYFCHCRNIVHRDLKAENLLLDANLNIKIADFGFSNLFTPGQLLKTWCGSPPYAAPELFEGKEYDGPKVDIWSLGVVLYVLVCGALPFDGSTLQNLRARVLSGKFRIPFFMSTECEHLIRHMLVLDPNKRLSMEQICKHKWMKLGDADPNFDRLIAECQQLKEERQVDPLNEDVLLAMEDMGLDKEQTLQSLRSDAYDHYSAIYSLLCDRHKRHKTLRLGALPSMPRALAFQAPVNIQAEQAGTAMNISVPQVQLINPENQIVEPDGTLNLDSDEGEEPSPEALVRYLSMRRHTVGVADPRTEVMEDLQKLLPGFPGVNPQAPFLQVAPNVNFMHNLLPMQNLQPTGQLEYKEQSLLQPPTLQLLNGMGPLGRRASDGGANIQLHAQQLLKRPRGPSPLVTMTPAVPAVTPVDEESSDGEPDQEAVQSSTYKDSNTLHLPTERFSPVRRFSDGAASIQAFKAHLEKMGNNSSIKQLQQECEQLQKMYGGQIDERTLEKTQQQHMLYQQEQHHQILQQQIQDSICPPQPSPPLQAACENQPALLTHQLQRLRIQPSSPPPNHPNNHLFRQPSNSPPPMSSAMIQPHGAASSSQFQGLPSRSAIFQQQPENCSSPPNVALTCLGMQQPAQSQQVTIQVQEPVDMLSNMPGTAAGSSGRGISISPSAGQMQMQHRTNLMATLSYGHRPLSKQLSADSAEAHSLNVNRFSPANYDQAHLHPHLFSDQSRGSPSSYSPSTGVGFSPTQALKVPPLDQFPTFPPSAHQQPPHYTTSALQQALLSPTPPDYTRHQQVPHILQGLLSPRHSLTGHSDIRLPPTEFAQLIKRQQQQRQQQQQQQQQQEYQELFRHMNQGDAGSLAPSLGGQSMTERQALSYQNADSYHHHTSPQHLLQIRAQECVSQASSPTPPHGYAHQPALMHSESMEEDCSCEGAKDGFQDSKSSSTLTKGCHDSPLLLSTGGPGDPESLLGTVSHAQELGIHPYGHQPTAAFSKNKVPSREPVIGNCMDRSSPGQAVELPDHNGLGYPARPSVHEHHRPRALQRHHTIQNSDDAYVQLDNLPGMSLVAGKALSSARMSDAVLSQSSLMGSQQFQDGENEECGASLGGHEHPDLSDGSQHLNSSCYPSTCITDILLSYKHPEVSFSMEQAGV
Chain of Serine/threonine-protein kinase TBK1 (Homo sapiens) (Q9UHD2 whole entry, the tested form may be a part): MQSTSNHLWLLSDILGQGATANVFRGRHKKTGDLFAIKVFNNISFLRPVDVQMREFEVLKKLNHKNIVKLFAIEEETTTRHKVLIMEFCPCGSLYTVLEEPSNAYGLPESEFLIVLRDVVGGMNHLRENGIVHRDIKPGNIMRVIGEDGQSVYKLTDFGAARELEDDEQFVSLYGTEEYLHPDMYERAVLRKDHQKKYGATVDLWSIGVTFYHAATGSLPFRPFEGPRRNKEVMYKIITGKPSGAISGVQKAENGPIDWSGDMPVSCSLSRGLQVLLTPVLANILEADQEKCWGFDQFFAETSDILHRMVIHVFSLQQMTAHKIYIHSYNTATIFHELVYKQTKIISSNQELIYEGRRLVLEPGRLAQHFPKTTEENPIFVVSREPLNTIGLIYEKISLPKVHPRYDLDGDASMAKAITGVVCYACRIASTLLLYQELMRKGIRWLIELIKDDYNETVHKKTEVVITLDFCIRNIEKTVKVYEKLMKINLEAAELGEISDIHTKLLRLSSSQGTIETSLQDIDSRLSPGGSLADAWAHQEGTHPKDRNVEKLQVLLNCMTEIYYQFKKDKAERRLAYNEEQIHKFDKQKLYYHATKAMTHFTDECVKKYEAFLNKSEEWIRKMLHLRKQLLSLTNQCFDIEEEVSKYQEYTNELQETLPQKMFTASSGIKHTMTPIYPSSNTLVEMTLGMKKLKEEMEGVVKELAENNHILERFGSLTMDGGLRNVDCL
Chain of Serine/threonine-protein kinase 4 (Homo sapiens) (Q13043 whole entry, the tested form may be a part): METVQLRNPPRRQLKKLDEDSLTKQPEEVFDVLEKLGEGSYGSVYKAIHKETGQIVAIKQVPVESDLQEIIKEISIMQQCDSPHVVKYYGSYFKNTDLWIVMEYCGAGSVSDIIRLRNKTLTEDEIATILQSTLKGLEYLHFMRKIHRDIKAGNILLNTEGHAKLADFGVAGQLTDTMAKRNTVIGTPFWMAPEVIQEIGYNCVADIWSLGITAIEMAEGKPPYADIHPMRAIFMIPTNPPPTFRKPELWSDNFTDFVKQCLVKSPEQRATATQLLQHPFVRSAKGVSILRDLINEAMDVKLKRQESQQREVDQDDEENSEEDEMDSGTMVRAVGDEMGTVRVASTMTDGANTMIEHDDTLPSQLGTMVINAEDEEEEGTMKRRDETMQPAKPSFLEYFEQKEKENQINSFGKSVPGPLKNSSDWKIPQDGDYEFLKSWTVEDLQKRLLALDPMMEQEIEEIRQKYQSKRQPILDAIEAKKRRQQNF
Chain of Casein kinase I isoform alpha-like (Homo sapiens) (Q8N752 whole entry, the tested form may be a part, canonical isoform): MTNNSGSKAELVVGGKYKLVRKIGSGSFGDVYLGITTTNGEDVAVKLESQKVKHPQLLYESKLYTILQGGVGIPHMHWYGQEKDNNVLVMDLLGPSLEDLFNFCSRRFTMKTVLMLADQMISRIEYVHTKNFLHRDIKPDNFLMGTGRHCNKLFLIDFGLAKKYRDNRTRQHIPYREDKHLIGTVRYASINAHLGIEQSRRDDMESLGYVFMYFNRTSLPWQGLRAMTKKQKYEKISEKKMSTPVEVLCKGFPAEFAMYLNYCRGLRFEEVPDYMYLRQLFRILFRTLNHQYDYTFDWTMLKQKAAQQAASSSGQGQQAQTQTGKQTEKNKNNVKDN

COc1cc(OC)c(Cl)c(N2Cc3cnc(Nc4ccc(F)cc4)nc3N(C3CCN(C(=O)/C=C/CN(C)C)CC3)C2=O)c1Cl
Activity [1]: 100% | Activity [2]: 88% | Activity [3]: 100% | Activity [4]: 100% | Activity [5]: 81% | Activity [6]: 98% | Activity [7]: 91% | Activity [8]: 96% | Activity [9]: 99% | Activity [10]: 100% | Activity [11]: 82% | Activity [12]: 90% | Activity [13]: 100% | Activity [14]: 81% | Activity [15]: 100% | Activity [16]: 100% | Activity [17]: 99% | Activity [18]: 92% | Activity [19]: 82% | Activity [20]: 83% | Activity [21]: 98%
